Reference: ChEMBL document CHEMBL2016555, “4-Methoxy-N-[2-(trifluoromethyl)biphenyl-4-ylcarbamoyl]nicotinamide: A Potent and Selective Agonist of S1P1” (ACS Med Chem Lett, 2011)
≈ marks a conversion by molar mass, not a printed value.

Assays:
[1] = Solubility of the compound in 0.01 M aqueous HCl; type: physicochemical
Rattus norvegicus = test: Immunosuppressive activity in Lewis rat assessed as change in peripheral lymphocyte count at 1 mg/kg, po after 24 hrs relative to vehicle treated control; type: functional
In short: (§1)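 Female Lewis rats (N = 5/group) given one oral dose of 1 mg/kg (20% captisol, 1% HPMC, 1% pluronic F68, pH 2.1 with MSA); blood lymphocyte count and total plasma compound measured at 24 h; POC vs vehicle, ANOVA/Dunnett's test.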

[2] = (§2) Plasma concentration in Lewis rat at 1 mg/kg, po at 24 hrs; type: ADME, organism-based; set-up: dose 1 mg/kg, route oral; details: Lewis, plasma; in short: as §1
[3] = Solubility of the compound in simulated intestinal fluid; type: physicochemical
[4] = Apparent permeability across pig LLC-PK1 cells; type: ADME, cell-based, Sus scrofa
In short: (§3)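 Permeability across porcine proximal tubule LLC-PK1 cell monolayers; apparent permeability (Papp) and efflux ratio determined.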

[5] = Intrinsic clearance in rat liver microsomes after 30 mins; type: ADME, Microsome; details: read-out: CLH
[6] = Efflux ratio of apparent permeability across pig LLC-PK1 cells; type: ADME, cell-based, Sus scrofa; in short: as §3
[7] = molecular target: T1, Sphingosine 1-phosphate receptor 1 (Homo sapiens, UniProt P21453); test: Agonist activity at human S1P1 expressed in U2OS cells coexpressing eGFP assessed as receptor internalization after 1 hr by microscopic analysis relative to 1-(4-(6-benzylbenzofuran-2-yl)-3-fluorobenzyl)azetidine-3-carboxylic acid; type: functional, cell-based
In short: (§4)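 Human S1P1–eGFP fusion protein expressed in U2OS cells; agonism read as receptor internalization; EC50 derived, efficacy expressed relative to 1-(4-(6-benzylbenzofuran-2-yl)-3-fluorobenzyl)azetidine-3-carboxylic acid at 1.0 μM.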

[8] = molecular target: T1, Sphingosine 1-phosphate receptor 1; test: Agonist activity at human S1P1 expressed in U2OS cells coexpressing eGFP assessed as receptor internalization after 1 hr by microscopic analysis; type: functional, cell-based; in short: as §4
[9] = Solubility of the compound in phosphate buffer saline at pH 7.4; type: physicochemical; details: phosphate buffered saline
[10] = molecular target: Sphingosine 1-phosphate receptor 3 (Homo sapiens, UniProt Q99500); test: Agonist activity at human S1P3 expressed in CHO-K1 cells coexpressing Gq/i5 assessed as intracellular calcium release by fluorimetry; type: functional, cell-based
In short: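 CHO-K1 cells expressing the human S1P receptor subtype plus chimeric Gq/i5; Ca2+ mobilization measured; efficacy relative to S1P at 0.20 μM; compounds not reaching >10% of control activity reported as > highest concentration tested.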

Plasma = test: as §2; type: ADME, organism-based; set-up: dose 1 mg/kg, route oral; details: in vivo, 24 h, BLD = below limit of detection; in short: as §1

T1 sequence (P21453 whole entry, the tested form may be a part): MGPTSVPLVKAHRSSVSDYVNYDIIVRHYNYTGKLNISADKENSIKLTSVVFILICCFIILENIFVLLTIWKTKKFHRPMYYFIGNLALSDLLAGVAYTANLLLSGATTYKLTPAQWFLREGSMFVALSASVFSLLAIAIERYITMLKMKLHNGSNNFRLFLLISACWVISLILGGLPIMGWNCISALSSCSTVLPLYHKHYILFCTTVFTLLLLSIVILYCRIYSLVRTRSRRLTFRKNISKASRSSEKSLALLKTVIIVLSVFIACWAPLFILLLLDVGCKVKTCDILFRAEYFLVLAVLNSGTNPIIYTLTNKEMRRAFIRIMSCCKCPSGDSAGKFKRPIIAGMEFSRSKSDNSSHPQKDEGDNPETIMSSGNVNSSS
Sequence of Sphingosine 1-phosphate receptor 3 (Q99500 whole entry): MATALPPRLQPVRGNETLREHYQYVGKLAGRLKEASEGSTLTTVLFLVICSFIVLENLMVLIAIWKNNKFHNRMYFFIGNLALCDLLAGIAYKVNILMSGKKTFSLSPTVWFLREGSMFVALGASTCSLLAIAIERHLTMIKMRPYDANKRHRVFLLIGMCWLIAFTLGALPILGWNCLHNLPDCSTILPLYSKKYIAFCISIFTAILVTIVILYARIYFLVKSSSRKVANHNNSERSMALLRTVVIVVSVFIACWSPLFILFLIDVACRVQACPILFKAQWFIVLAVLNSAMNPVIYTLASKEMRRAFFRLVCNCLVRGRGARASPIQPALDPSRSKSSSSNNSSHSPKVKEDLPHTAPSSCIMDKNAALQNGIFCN

Row | solubility [1] [µg/mL] | concentration at 24 h [2] [ng/mL] | solubility [3] [µg/mL] | Papp [4] [×10⁻⁶ cm/s] | microsomal CLint [5] [µL/min/mg] | efflux ratio [6] | Efficacy [7] [%] | EC50 [8] [nM] | solubility [9] [µg/mL] | EC50 [10] [nM] | Cp (Plasma) | Structure (SMILES) | Activity (Rattus norvegicus) [%]
1 | 28 (≈ 67.4 µM) | 13 | 8.5 (≈ 20.5 µM) | 7.4 | 15 | 1.1 | 110 | 13 | 19 (≈ 45.7 µM) | – | – | COc1ccccc1C(=O)NC(=O)Nc1ccc(-c2ccccn2)c(C(F)(F)F)c1 | -14
2 | < 1 | – | 27 (≈ 66.8 µM) | 1.8 | 29 | 1 | 87 | 430 | < 1 | > 25000 | – | COc1ccccc1C(=O)NC(=S)Nc1ccc(N2CCCCC2)c(Cl)c1 | –
3 | < 1 | 7 | 24 (≈ 61.8 µM) | 1.2 | < 14 | 1 | 120 | 5.4 | < 1 | – | – | COc1ccccc1C(=O)NC(=O)Nc1ccc(-c2ccccc2)c(C(C)C)c1 | 3
4 | 3 (≈ 7.12 µM) | – | 4.1 (≈ 9.73 µM) | < 1 | 26 | – | 120 | 13 | < 1 | – | – | COc1ccccc1C(=O)NC(=O)Nc1ccc(N2CCCCC2)c(C(F)(F)F)c1 | –
5 | < 1 | – | 6.9 (≈ 18.1 µM) | 2.1 | < 14 | 1 | 110 | 14 | < 1 | – | BLD | COc1ccccc1C(=O)NC(=O)Nc1ccc(C(C)C)c(C(F)(F)F)c1 | -16
